Bioassay records: PubChem, The Scripps Research Institute Molecular Screening Center
OXTR ag: human OXTR agonists, primary screen, fluorescence, CHO-OTR cells, Fluo-8 calcium; activation, % at 3 µM; hit rate 0.32% among 320,000; Fluo-8 calcium fluorescence; normalized: DMSO 0%, oxytocin 100%; Oxytocin receptor (Homo sapiens), P30559;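 active = activation above the mean of all tested compounds plus 3 SD, cutoff set per screening run, cut at about 20% in these data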;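 note: peak over basal fluorescence ratio from a 100 s FLIPR kinetic read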
V1aR counter: agonists of human V1a receptor, primary screen, counter-screen for OXTR agonist project, fluorescence, CHO-V1R cells | activation, % at 3 µM | Vasopressin V1a receptor (Homo sapiens), P37288 | hit rate 0.25% among 320,000 | Fluo-8 calcium fluorescence, agonist mode; 0% DMSO, 100% 3 nM vasopressin;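 active = activation above the mean activation of all tested compounds plus 3 SD, per screening run, cut at about 20% in these data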;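 note: signal is peak over basal fluorescence ratio across a 100 second FLIPR read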
Target sequence (P37288 whole entry, looked up): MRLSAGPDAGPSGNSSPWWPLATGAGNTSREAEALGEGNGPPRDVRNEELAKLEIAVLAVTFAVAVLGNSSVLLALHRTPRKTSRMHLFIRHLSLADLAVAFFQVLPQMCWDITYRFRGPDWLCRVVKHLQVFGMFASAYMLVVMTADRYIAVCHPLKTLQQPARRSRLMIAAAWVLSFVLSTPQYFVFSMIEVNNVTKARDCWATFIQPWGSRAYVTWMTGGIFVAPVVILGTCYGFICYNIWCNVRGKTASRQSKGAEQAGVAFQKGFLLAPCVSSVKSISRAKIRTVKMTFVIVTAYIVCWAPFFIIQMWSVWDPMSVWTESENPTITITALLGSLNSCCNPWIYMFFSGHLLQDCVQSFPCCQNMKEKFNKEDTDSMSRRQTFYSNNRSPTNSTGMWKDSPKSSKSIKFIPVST
OXTR potentiator: human OXTR potentiators, primary screen, fluorescence, CHO-OTR cells, Fluo-8 calcium. Oxytocin receptor (Homo sapiens), P30559. Fluo-8 calcium fluorescence, potentiator mode; 0% = oxytocin EC15, 100% = EC100. activation, % at 3 µM. hit rate 0.061% among 320,000. AID 2445, 2010;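 active = activation above that plate's cutoff, the mean activation of tested compounds plus 3 SD, cut at about 6.6% in these data, passing the limit was not always enough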;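 note: 100% uses oxytocin at 75 nM as the full agonist control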
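Assay system: CHO cell line stably expressing human OTR | Also added: Oxytocin at about EC15, sub-maximal agonist stimulus | Times: Compound 6 min at room temperature before oxytocin, 100 s read | Measured by: Fluo-8 intracellular calcium fluorescence, ex 470-495, em 515-575 nm | Controls: EC15 oxytocin alone as 0%, 75 nM oxytocin as 100%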
TRPML3 ag: human TRPML3 channel agonists, primary screen, cell-based, HEK293 TRPML3-YFP, Fluo-8 calcium fluorescence, 3 µM | activation, % at 3 µM | 100% = the carbachol control signal | hit rate 0.29% among 220,000;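 active = activation above its plate's cutoff, the mean activation of the plate's test wells plus 3 SD, cut at about 12% in these data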;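 note: 0% = DMSO only wells and 100% = carbachol wells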
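Test system – HEK293 line with stable expression of human TRPML3-YFP channel · Control set – carbachol 87 µM final as high control (100%), DMSO as low control (0%) · Signal – Fluo-8 calcium dye fluorescence, ex 470-495, em 515-575 nm · Incubation – 1-h 37 °C dye load, 5-s basal, 120-s post-compound reads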
zfTRPN1 agonist: zebrafish TRPN1 channel agonists, primary screen, cell-based, HEK293, calcium fluorescence. hit rate 0.18% among 220,000. HEK293 zebrafish TRPN1-YFP, Fluo-8 calcium fluorescence; 100% = response to 87 µM carbachol. AID 1424, 2008. activation, % at 3 µM. transient receptor potential cation channel N1 (TRPN1/NompC), Danio rerio;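 active = activation above its plate's cutoff, the mean activation of test wells on that plate plus 3 SD, cut at about 19% in these data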;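 note: 0% = DMSO alone and 100% = 87 µM carbachol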
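Material – zebrafish TRPN1-YFP in HEK293 cells · Doses – 3 µM single point · Schedule – dye 1 h 37 °C plus 30 min RT · Signal – Fluo-8 calcium fluorescence, excitation 470-495 nm, emission 515-575 nm · Read-out – % activation versus carbachol response · Control set – carbachol high, DMSO low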
* = called active by the depositor; nt = not tested or not shown. Only some compounds are listed: those with a hit (about 0.55% of all), similar ones and a draw of the others.

SMILES | OXTR ag | V1aR counter | OXTR potentiator | TRPML3 ag | zfTRPN1 agonist
c1ccc(Cc2nn3c(C4COc5ccccc5O4)nnc3s2)cc1 (centres undefined) | 0 | 1 | -8 | -1 | 0
O=C(CS(=O)(=O)c1cn(Cc2ccc(F)cc2)c2ccccc12)N1CCCCC1 | 0 | 0 | -10 | 0 | -1
C=CCN1CCN(c2ccncc2S(=O)(=O)N2CCCCC2)CC1 | 0 | 0 | -9 | nt | nt
O=C(NCCCN1CCOCC1)c1ccc2c(c1)N(Cc1ccccc1)C(=O)c1ccccc1S2=O (centres undefined) | 0 | 0 | -8 | nt | nt
CCOc1ccc(S(=O)(=O)Nc2nc3ccccc3nc2-n2ccc(=NC(=O)c3ccccc3C)cc2)cc1 | 1 | 4 | -6 | 14* | 37*
CC(OC(=O)CCCN=C1NS(=O)(=O)c2ccccc21)C(=O)c1ccccc1 (centres undefined) | 36* | 34* | -20 | nt | nt
CCN(CC)c1ccc2cc(-c3nnc(-c4ccc(Br)cc4)o3)c(=O)oc2c1 | nt | nt | nt | 4 | 6
COc1ccc(C(=O)NNC(=S)NC(=O)C(C)(C)C)cc1 | 78* | 81* | -12 | 17* | 41*
O=C(Nc1ncc(S(=O)(=O)c2ccc([N+](=O)[O-])cc2)s1)c1ccccc1F | 33* | 41* | -8 | 4 | 6
Cc1cccc(NC(=O)CCc2nnc3ccc(NCc4ccco4)nn23)n1 | 0 | 0 | -5 | nt | nt
NC(=O)c1ccc[n+]([C@H]2O[C@@H](COP(=O)([O-])OP(=O)(O)OC[C@H]3O[C@@H](n4cnc5c(N)ncnc54)[C@H](O)[C@@H]3O)[C@H](O)[C@@H]2O)c1 | 51* | 69* | -22 | nt | nt
COC(=O)C1=C(N)Oc2c(oc(CO)cc2=O)C1c1ccc(F)cc1 (centres undefined) | 0 | 0 | -4 | 1 | -1
O=C(Nc1ccc(OCc2ccccc2)cc1)c1cccnc1 | 21* | 22* | -16 | 1 | 2
C/C(=N\Nc1cc(Cl)nc(C)n1)c1ccccc1 | -1 | -2 | -10 | 0 | 0
Cc1cc(C(=O)N2CC(C)CC(C)C2)c(C)o1 (centres undefined) | 0 | 0 | 0 | nt | nt
COCCCNc1c2c3c(cccc3[nH]c1=O)C(=O)c1ccccc1-2 | 590* | 533* | -11 | 105* | 203*
COc1ccccc1N1CCN(C(=O)CCS(=O)(=O)c2ccc3c(c2)oc(=O)n3C)CC1 | 1 | 3 | -1 | nt | nt
CCN(CC)c1ccc2cc(-c3nc(-c4ccc(OC)cc4)cs3)c(=O)oc2c1 | 454* | 297* | -21 | 67* | 64*
N#C/C(=C/c1ccc(N2CCOCC2)o1)C(=O)Nc1ccccc1 | nt | nt | nt | 36* | 72*
O=S(=O)(/N=S1/CC=CCN1S(=O)(=O)c1ccccc1)c1ccccc1 (centres undefined) | 29* | 31* | -15 | 2 | 0
O=C(O)c1ccccc1C(=O)Nc1cccc([N+](=O)[O-])c1 | 2 | 0 | 4 | 1 | -2
O=C(CN1CCN(Cc2ccccc2)CC1)Nc1nc2ccccc2s1 | 3 | 1 | -4 | nt | nt
CN1C(=O)C(O)(CC(=O)c2cccnc2)c2ccccc21 (centres undefined) | 1 | 1 | -5 | 0 | 1
COc1cc(/C=C2\SC(=S)N(NS(=O)(=O)c3ccccc3)C2=O)ccc1O | 24* | 41* | -8 | 17* | 25*
C#CCOCCOCCOCCNc1nc(N2CCN(C(=O)CCCCCCCCCCNC(=O)[C@H]([C@@H](C)CC)n3cc(CCCCCN)nn3)CC2)nc(N2CCN(C(=O)CCCCCCCCCCNC(=O)[C@@H]([C@H](C)CC)n3cc(CCCCCN)nn3)CC2)n1 | 19 | 27* | -16 | nt | nt
SMILES | OXTR ag | V1aR counter | OXTR potentiator | TRPML3 ag | zfTRPN1 agonist
Cc1ccccc1NCc1ccccc1O | 0 | 1 | 1 | 0 | 0
CCOc1ccccc1N(CC(=O)N1CCOCC1)S(=O)(=O)c1ccc(SC)cc1 | nt | nt | nt | 199* | 57*
CC(=O)Nc1ccc(S(=O)(=O)Oc2cccc(N3C(=O)C4CC=CCC4C3=O)c2)cc1 (centres undefined) | 11 | 13 | -7 | 3 | 5
CC(C)c1c(C(=O)N/N=C/c2ccc(C(F)(F)F)cc2)nnn1-c1nonc1N | 66* | 79* | -8 | nt | nt
C/C(=N\Nc1ccc(C(=O)O)cc1)c1ccc(Cl)s1 | 24* | 34* | -16 | nt | nt
O=C(NCCc1ccc(F)cc1)c1cccc2c1C(=O)c1ccc(N3CCC(Cc4ccccc4)CC3)cc1S2(=O)=O | 30* | 27* | -10 | nt | nt
O=C1/C(=C/c2ccc(N3CCCC3)cc2)NC(=S)N1C1CC1 | 115* | 84* | -15 | 7 | 9
Cc1ccc(C(C)C)c(OCC(=O)NN2C(=O)c3ccccc3C2=O)c1 | -1 | -1 | -11 | nt | nt
O=C(OCCN1C(=O)c2cccc3c(N4CCOCC4)ccc(c23)C1=O)c1cccc(Cl)c1 | 23* | 22* | -11 | 7 | 6
Cc1ccc(N=Cc2sc(O)c3ccccc23)cc1 | 29* | 37* | -14 | 8 | 13
COc1cccc(OCC(O)CN2CCC(CN3C(=O)c4cccc5cccc(c45)C3=O)CC2)c1 (centres undefined) | 3 | 1 | -4 | 1 | 1
O=C(COC(=O)COc1ccccc1)NCCc1ccccc1 | -1 | -1 | -7 | nt | nt
CC(C)c1ccc(S(=O)(=O)N2CCN(C(=O)C3=COCCO3)CC2)cc1 | 3 | 3 | -9 | nt | nt
COCCOC(=O)/C(=C\c1cc(C(C)(C)C)c(O)c(C(C)(C)C)c1)C(C)=O | -1 | -2 | -4 | 0 | -1
O=S(=O)(c1cnc(Cl)c(Cl)c1)N1CCCc2ccccc21 | -2 | -1 | -1 | 0 | -2
Cc1ccc(Cn2nnc(C(=O)Nc3cc(C)ccc3C)c2N)cc1 | 20* | 23* | -9 | 4 | 5
COc1ccccc1NC(=O)CSc1nc2ccccc2c(=O)n1CC1CCCO1 (centres undefined) | -2 | -1 | -7 | nt | nt
CCOC(=O)c1ccc2c(c1)N(C)C(=O)c1ccccc1S2 | -3 | -1 | -6 | nt | nt
CC(Oc1cccc(Cl)c1)C(=O)Nc1ccc(S(=O)(=O)NC2=NCCCCC2)cc1 (centres undefined) | 14 | 10 | -16 | nt | nt
COc1ccc(OC)c(NC(=O)C(=O)NNC(=O)C23CC4CC(CC(C4)C2)C3)c1 | 5 | 13 | -15 | 27* | 43*
N#C/C(=C/c1ccncc1)c1nc2ccccc2s1 | 27* | 55* | -6 | 19* | 34*
COc1ccc(C2C=C(c3cccs3)Nc3nc(CCCO)nn32)cc1 (centres undefined) | 47* | 51* | -4 | 1 | 3
COC(=O)c1sc(-c2ccc(Cl)cc2)cc1NC(=O)/C=C/C(=O)O | 22* | 15 | -17 | 0 | 2
C=CCn1c(SCC(=O)C23CC4CC(CC(C4)C2)C3)nc(O)cc1=O | 0 | 0 | -8 | 1 | 0
